From ChEMBL document CHEMBL4513216, “Probing the Open Global Health Chemical Diversity Library for Multistage-Active Starting Points for Next-Generation Antimalarials” (ACS Infect Dis, 2020)

Test: Toxicity liver stage against HepG2, at 10uM
Type: cell-based
Parameters: test concentration 10 uM, cell line HepG2-A16-CD81EGFP
Conditions: human, HepG2-A16-CD81EGFP cells; read-out: INHIBITION
How it was run: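 Uninfected HepG2-A16-CD81EGFP cells, 3 × 10^3 per well, 1536-well, plated on prespotted compound at 10 μM final, parasite-free screening media added to match infected plates; puromycin 10 μM positive, DMSO 0.5% negative; run in parallel with 48 h PbLuc assay at 37 °C, 5% CO2; viability by CellTiter-Glo luminescence, normalized to controls.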

| SMILES | cytotoxicity at 10 µM [%] |
| --- | --- |
| Cc1cccc2c1nc1n2[C@@H](CNC2CCCCC2)COC1 | -51.8 |
| CC(C)(C)CN[C@@H]1CO[C@H](CNC(=O)C2CCCC2)[C@H]1O | -9.03 |
| COc1ccccc1CN1C[C@@H](F)[C@@H](OCc2nc3ncccc3[nH]2)C1 | 6.96 |
| O=S(=O)(NC[C@H]1OC[C@@H](NCc2cccs2)[C@@H]1O)c1ccccc1 | 3.98 |
| CCOC(=O)[C@@H]1[C@@H](c2ccccc2)CN2CCN(C(C)=O)C[C@H]12 | 9.28 |
| CC(C)n1cc(C(=O)NC2CN3CCC2CC3)c2ccccc21 (centres undefined) | -59.7 |
| Cc1nc(-n2nc(-c3cccs3)cc2N)[nH]c(=O)c1C | 4.84 |
| c1csc(CN2CCC3(CC2)COCCN3CC2CC2)n1 | 5.53 |
| COc1ccc(OC)c(CN2CCCCCC2c2cccs2)c1 (centres undefined) | -5 |
| Cc1cccc(NC(=O)Cn2ncc(SCC(N)=O)c(Cl)c2=O)c1C | -15.7 |
| CC(C)CN1CCC2(CCN(Cc3ccoc3)CC2)C1=O | 7.85 |
| Cc1c(-c2cc(C(F)(F)F)nc(N3CCC(N)CC3)n2)cnn1C | 6.14 |
| CCn1nc(C)c2nc(C(C)C)nc(NCCCn3cccn3)c21 | 8.71 |
| CCOc1cc(C(=O)N2CCCC2)cc2occc12 | 8.52 |
| Cc1nn(CC(=O)N2CCN(Cc3cn(C)nc3C)CC2)cc1Br | -6.28 |
| Cc1cnc2[nH]c(C(F)(F)F)c(CN3CCCC(CO)C3)c2c1 (centres undefined) | 8.48 |
| CCC(=O)N1CCCC1c1nc(N(C)C)ncc1-c1ccc(Cl)cc1 (centres undefined) | 5.82 |
| Cc1cc(O)nc(C2CN(CCO)CCO2)n1 (centres undefined) | -27.8 |
| COc1cccc(CC(=O)N2CCCC2c2nc(C)c(C)c(O)n2)c1 (centres undefined) | -36.9 |
| Cc1cc(-c2cnc(N3CCNC(=O)C3)nc2-c2ccncc2)on1 | -25 |
| Cc1cccc(CC(=O)N2CCCC(c3n[nH]c4nccnc34)C2)c1 (centres undefined) | -8.52 |

| SMILES | cytotoxicity at 10 µM [%] |
| --- | --- |
| O=C(C1CCCCC1)N1CCC2(COc3ncccc3S(=O)(=O)N2)C1 (centres undefined) | 11.3 |
| CC(=O)Nc1nccn1Cc1ccccc1Cl | -8.1 |
| O=C(NCc1nnc2n1CCC2)c1cn(-c2ccccc2Br)nn1 | 3.37 |
| CS(=O)(=O)N1CCCC(c2nc(-c3ccccc3)c[nH]2)C1 (centres undefined) | 2.44 |
| Cc1nn(C)c(C)c1C1CCCN1Cc1nnc(C2CC2)n1C (centres undefined) | 1.76 |
| COc1cc(NC(=O)NCc2nccn2C)ccc1Br | -9.11 |
| O=C(Cc1cccnc1)N1CCCC(c2cc(C(F)(F)F)[nH]n2)C1 (centres undefined) | -42.6 |
| NC(=O)C(Cc1ccccc1)NS(=O)(=O)Cc1ccccc1F (centres undefined) | -13 |
| COc1cc(C#N)ccc1OCC(=O)NS(=O)(=O)c1ccccc1 | 0.165 |
| CCN1CC(COC(=O)c2cc(C)nn2CC)CC1=O (centres undefined) | -3.37 |
| COc1cc(C)c(S(=O)(=O)CC(=O)N(C)C2CC2)cc1OC | -3.81 |
| Fc1cc(CNCCn2cccn2)ccc1-n1cncn1 | -11.1 |
| Cc1nccn1-c1ccc(C(C)NCc2cc[nH]n2)cc1 (centres undefined) | 5.33 |
| COc1cc(OC)cc(N2CCC(NC(=O)c3ccc[nH]3)CC2)c1 | -4.83 |
| Cn1ccc(C(=O)N2CCOC(c3ccccc3)C2)cc1=O (centres undefined) | -0.944 |
| COC(=O)CN(CC1CCOC1)C1CC1 (centres undefined) | -24.3 |
| CCCn1cc(NC(=O)c2ccncc2)ccc1=O | -8.44 |
| CCC1CCCCN1CCNC(=O)N1CCN(Cc2ccon2)CC1 (centres undefined) | -2.01 |
| O=C(C1CCCc2[nH]ncc21)N1CCCC2(C1)OCCO2 (centres undefined) | -1.26 |
| CCCS(=O)(=O)NCc1cccnc1OCc1ccccc1 | 13 |
| CCC(=O)N1CCCC1c1ccsc1 (centres undefined) | -6.05 |

| SMILES | cytotoxicity at 10 µM [%] |
| --- | --- |
| N#Cc1cccc(C(=O)NS(=O)(=O)c2ccc(C#N)c(Cl)c2)c1 | -3.54 |
| Cc1cc(N2CCc3cncnc3C2)n2nc(C(F)(F)F)nc2n1 | 6.25 |
| CN1CCN(c2ccccc2NC(=O)c2ccco2)CC1 | -5.92 |
| c1ccc(C(NCc2nnc(-c3ccco3)o2)C2CCC2)cc1 (centres undefined) | -48.7 |
| O=C1C(N2CCOCC2)CCCN1Cc1cccc(C(F)(F)F)c1 (centres undefined) | 0.174 |
| Cc1noc(-c2cccnc2N(C)Cc2cc(C)on2)n1 | -5.1 |
| CC1CCCCN1CCNC(=O)NCc1ccc(C#N)cc1F (centres undefined) | 0.616 |
| N#CCSCCCN1CCN(C(=O)C2CCCC2)CC1 | 5.34 |
| C[C@@H]1CN(C(=O)c2cccc(F)c2)C[C@]12CCN(c1ccsc1)C2=O | -80 |
| O=C(c1ccncn1)N1CCC[C@]2(C[C@H](OCC3CC3)CO2)C1 | -81.9 |
| Cc1cc(CN2CC[C@H]3C[C@@H](C)O[C@@H]3C2)no1 | -75.5 |
| c1cncc(OC2CCN(CCn3cc4ccccc4n3)CC2)c1 | 1.48 |
| Cc1ncsc1CCN(C)C1CCN(c2ncnc3[nH]cnc23)CC1 | -39 |
| CCc1ccc2nc(NCC(O)CO)cc(C)c2c1 (centres undefined) | -15.4 |
| CN(Cc1ccoc1)C(=O)Cn1ncc(N(C)C)cc1=O | 7.68 |
| COc1cc(-c2cccc3c2OC(CN)C3)ccc1O (centres undefined) | -51.9 |
| Clc1cccc2c1CCN(Cc1nc(CC3CC3)no1)C2 | 0.873 |
| CN(CCc1cnn(C)c1)C(=O)CN1C(=O)OC[C@@H]1c1ccccc1 | -41.7 |
| CCC(CO)N(Cc1ccsc1)CC1CC1 (centres undefined) | 11.5 |
| Cc1ccc(CN2CCN(C3CSCCSC3)CC2CCO)o1 (centres undefined) | -8.51 |
| CCN(Cc1cccc2c1OCO2)CC1CCCO1 (centres undefined) | 3.18 |

| SMILES | cytotoxicity at 10 µM [%] |
| --- | --- |
| CN1CC2(CCN(C(=O)c3ccc(=O)n(C)c3)CC2)CC1=O | -4.46 |
| CCCc1nc(CNc2nc(C)nc3oc(C)nc23)cs1 | -39.6 |
| CC(C)N1CC2(CCCN(Cc3noc(C4CCCC4)n3)C2)CCC1=O (centres undefined) | 0.00194 |
| Cc1n[nH]c(C)c1CCc1nc(C2CC2)n[nH]1 | -12 |
| O=C(Nc1ccccc1C(=O)NCCCN1CCOCC1)c1ccco1 | 8.17 |
| Cc1cc(C(=O)N[C@H]2CN(CCC(N)=O)C[C@@H]2C2CC2)sc1C | 8.28 |
| CC(C)c1cccc(N2CCCC3(CCC(=O)N(C4CC4)C3)C2)n1 (centres undefined) | -5.01 |
| COc1ccc(C(CNC(=O)c2c(C)noc2C)N(C)C)cc1 (centres undefined) | -13.1 |
| c1cnnc(NCC2CN(Cc3ccon3)CCO2)c1 (centres undefined) | -32.2 |
| CNS(=O)(=O)c1cccc(CNc2ncccn2)c1 | -9.7 |
| O=C(NCCNc1ncccn1)C1CC(=O)N(Cc2ccccn2)C1 (centres undefined) | -10.4 |
| Cn1ncc2c1CCCC2NCc1cccc(OC2CCCC2)c1 (centres undefined) | -19.3 |
| Brc1cccnc1OC1CCNCC1 | -10.3 |
| O=C(N1CCCC1)C1(Cc2ccc(-c3cccs3)cc2)CCNC1 (centres undefined) | -1.75 |
| c1cncc(CN2CCO[C@@H]3CN(Cc4ccoc4)CC[C@@H]3C2)c1 | -70.9 |
| CC(C)Oc1ncnc2c1CCN(Cc1ccco1)CC2 | 8.49 |
| CN(CCc1ccccn1)C(=O)c1cccs1 | 3.45 |
| O=C(c1ccccc1)N1CCCn2c(CN3CCCCC3)nnc2C1 | -65.5 |
| O=C([C@H]1C[C@@H]2CCN(C3CCOCC3)C[C@H]2O1)N1CCCC1 | 7.31 |
| CN1CCN(C=C2N=C(c3cc(-c4ccc(F)cc4)n[nH]3)ON2)CC1 | -2.08 |
| CCn1[nH]c(C)c2c(C(F)(F)C(F)(F)F)cc(=O)nc1-2 | -9.29 |
